Drawing on ChEMBL document CHEMBL4818983, “Structure-activity relationship and hypoglycemic activity of tricyclic matrines with advantage of treating diabetic nephropathy” (Eur J Med Chem, 2020), this text covers Activity, LD50 and Ratio for one compound.

Series [1] is described as follows: Effect on high fat diet-fed KK-Ay mouse model of obesity and diabetes assessed as food intake at 100 mg/kg, po (reference value: 5.67 +/- 0.55 g/day). The settings on record: in vivo. Type of series: ADME, organism-based. Put shortly:
(§1)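 KK-Ay mice on lipogenic diet, with C57BL/6J mice as normal controls, dosed orally at 50 or 100 mg/kg (test) or 5 mg/kg (RGZ). Food intake (g/day), water intake (mL/day) and body weight recorded before and after treatment; body weight gain calculated. Mean±SD, 8-9 mice per group.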

The test system of series [2] is Mus musculus. Description: Antidiabetic activity in KK-Ay mouse assessed as effect on glycosylated haemoglobin level at 50 mg/kg, po for 50 days by glucose oxidase method (reference value: 8.74 +/- 1.08%). The series is classed as functional. Conditions: time 50 day. An outline of the steps: (§2)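 Lipogenic-diet KK-Ay mice given 50 or 100 mg/kg compound or 5 mg/kg rosiglitazone orally for 50 days, C57BL/6J as normal controls. Fasting blood glucose, glycosylated haemoglobin, AGE, insulin, HOMA-IR, cholesterol, LDL-c, TG, serum creatinine and BUN determined. Mean ± SD, 8-9 mice per group.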

Series [3] in a line: Effect on high fat diet-fed KK-Ay mouse model of obesity and diabetes assessed as total body weight gain at 50 mg/kg, po (reference value: 43.5 +/- 5.24 g). The series is classed as ADME, organism-based. The settings on record: in vivo. Put shortly:
as §1

Series [4] has as its system L6. Description: Increase in glucose consumption in rat L6 cells after 24 hrs by glucose oxidase assay. Type of series: functional, cell-based. An outline of the steps:
(§3)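 L6 myotubes treated with DMSO, compound or RGZ (20 μM) at the indicated concentrations for 24 h. Culture supernatants assayed for glucose consumption and lactate release; lysed cells assayed for ATP, normalized to protein. Mean ± SD of 3 independent experiments vs DMSO.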

Series [5] deals with L6. Description: Induction of glycolysis in rat L6 cells assessed as increase in lactate release at 10 to 40 uM measured after 24 hrs. Conditions: dose 10-40 µM.
For series [6], the system named is Mus musculus. The experiment in a line: Antidiabetic activity in KK-Ay mouse assessed as reduction in fasting blood glucose level at 100 mg/kg, po for 50 days by glucose oxidase method (reference value: 13.3 +/- 2.85 mM). Type of series: functional. The settings on record: time 50 day. Put shortly: as §2
The nature of series [7]: Acute toxicity in po dosed Kunming mouse administered as single dose measured for 7 days. The series is classed as organism-based. The settings on record: in vivo, time 7 day. An outline of the steps:
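Kunming mice each received one oral dose at 250, 500, 750 or 1000 mg·kg^-1 and were closely monitored for 7 days. The median lethal dose (LD50) was estimated from this single-dose experiment.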

A short description of series [8]: Effect on high fat diet-fed po dosed C57BL/6J mouse model of obesity and diabetes assessed as total body weight gain. The series is classed as organism-based. Conditions: in vivo.
In a further series the test system is HepG2. Description: Increase in glucose consumption in human HepG2 cells assessed as Gx/GDMSO ratio at 25 uM by glucose oxidase assay. Type of series: functional. An outline of the steps: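 HepG2 glucose consumption screen. Test compounds at 25 μM, metformin at 5 mM. Activity expressed as ratio of glucose consumption to DMSO-treated cells (Gx/G_DMSO).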

A short description of series [9]: Effect on high fat diet-fed KK-Ay mouse model of obesity and diabetes assessed as food intake at 50 mg/kg, po (reference value: 5.67 +/- 0.55 g/day). Type of series: ADME, organism-based. Conditions: in vivo. An outline of the steps: as §1
Series [10] is described as follows: Effect on high fat diet-fed KK-Ay mouse model of obesity and diabetes assessed as water intake at 50 mg/kg, po (reference value: 21.2 +/- 4.17 ml/day). The settings on record: in vivo. Type of series: ADME, organism-based. Put shortly:
as §1

Series [11] has as its system Mus musculus. Description: Antidiabetic activity in KK-Ay mouse assessed as effect on AGE level at 50 mg/kg, po for 24 hrs by ELISA (Rvb 2.85 +/- 0.92 ug/ml). The series is classed as functional. A general note: In an ELISA, binding on a coated surface is turned into a signal by an enzyme label.
The test system of series [12] is Mus musculus. Description: Antidiabetic activity in KK-Ay mouse assessed as effect on LDL level at 100 mg/kg, po […] by ELISA (reference value: 1.11 +/- 0.24 mM). Type of series: functional.
For series [13], the system named is L6. Description: Induction of glycolysis in rat L6 cells assessed as reduction in cellular ATP production at 10 to 40 uM measured after 24 hrs. The series is classed as functional, cell-based. The settings on record: dose 10-40 µM. Put shortly:
as §3

Series [14] relates to Mus musculus. The experiment in a line: Anti-diabetic activity in high fat diet-fed KK-Ay mouse model of obesity and diabetes assessed as reduction in microalbumin level in urine at 50 to 100 mg/kg, po measured after 24 hrs. The series is classed as functional, organism-based. Conditions: dose 50-100 mg/kg. An outline of the steps: (§4)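 Before study end, 24-h urine collected from C57BL/6J controls and KK-Ay mice (untreated, oral 50 or 100 mg/kg compound, or 5 mg/kg rosiglitazone). Volume, glucose, total protein and microalbumin measured by kits. Mean ± SD, 8-9 mice per group, vs C57BL/6J or untreated KK-Ay.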

Series [15] is filed under the species Mus musculus. The experiment in a line: Anti-diabetic activity in high fat diet-fed C57BL/6J mouse model of obesity and diabetes assessed as […] in total protein level in urine measured after 24 hrs. The series is classed as functional, organism-based. Put shortly:
as §4

Series [16] deals with Mus musculus. The experiment in a line: Anti-diabetic activity in high fat diet-fed KK-Ay mouse model of obesity and diabetes assessed as improved pathological changes in kidney at 50 to 100 mg/kg, po by hematoxylin and eosin staining based histopathological analysis. Conditions: dose 50-100 mg/kg. Type of series: functional, organism-based. Put shortly:
(§5)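 Mice sacrificed at study end, with KK-Ay given 50 or 100 mg/kg compound or 5 mg/kg rosiglitazone orally and C57BL/6J as normal controls. Kidney and pancreas sections H&E stained, imaged at 200×, pathological changes scored. Mean ± SD of 8-9 mice per group.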

Series [17] has as its system Mus musculus. The experiment in a line: Anti-diabetic activity in overnight fasted diabetic KK-Ay mouse assessed as increase in insulin responsiveness by measuring blood glucose at 50 to 100 mg/kg, po measured after 35 days by insulin tolerance test. The series is classed as functional, organism-based. The settings on record: dose 50-100 mg/kg, time 35.0 day. An outline of the steps:
(§6)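 KK-Ay mice orally treated with 50 or 100 mg/kg compound or 5 mg/kg rosiglitazone, C57BL/6J as normal controls. After 35 days of treatment, oral glucose tolerance test and insulin tolerance test run. Blood glucose plotted against time, AUC calculated. Mean ± SD, 8-9 mice per group.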

The nature of series [18]: Effect on high fat diet-fed KK-Ay mouse model of obesity and diabetes assessed as water intake at 100 mg/kg, po (reference value: 21.2 +/- 4.17 ml/day). Type of series: ADME, organism-based. Conditions: in vivo. Put shortly:
as §1

Series [19] deals with Mus musculus. Description: Anti-diabetic activity in overnight fasted diabetic KK-Ay mouse assessed as reduction in blood glucose AUC at 50 to 100 mg/kg, po measured after 35 days by oral glucose tolerance test. Type of series: functional, organism-based. The settings on record: dose 50-100 mg/kg, time 35.0 day. Put shortly:
as §6

Series [20] relates to Mus musculus. The experiment in a line: Antidiabetic activity in KK-Ay mouse assessed as effect on BUN level at 50 mg/kg, po for 24 hrs by ELISA (reference value: 12.8 +/- 2.97 mM). The series is classed as functional.
Series [21] can be described thus: Acute toxicity in Kunming mouse assessed as effect on blood GOT level at 250 to 1000 mg/kg, po administered as single dose measured for 7 days. The series is classed as organism-based. The settings on record: in vivo, 168 h, dose 250-1000 mg/kg, time 7 day. Put shortly:
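Kunming mice each received one oral dose at 250, 500, 750 or 1000 mg·kg^-1 and were closely monitored for 7 days. At the end, blood was sampled and GOT, GPT, BUN and CRE were measured […] as liver and kidney function markers.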

In series [22] the test system is Mus musculus. Description: Anti-diabetic activity in high fat diet-fed KK-Ay mouse model of obesity and diabetes assessed as improved pathological changes in pancreas at 50 to 100 mg/kg, po by hematoxylin and eosin staining based histopathological analysis. The series is classed as functional, organism-based. The settings on record: dose 50-100 mg/kg. An outline of the steps:
as §5

In series [23] the test system is Mus musculus. The experiment in a line: Antidiabetic activity in KK-Ay mouse assessed as effect on AGE level at 100 mg/kg, […] by ELISA (Rvb 2.85 +/- 0.92 ug/ml). The series is classed as functional.

Calls of active or inactive are those of the source. No cut-off for these calls is given here.

One may read the LD50 as the dose at which mortality reaches 50%. A low value points to greater toxicity. For `CCCC[C@@H]1[C@H]2CCCN3CCC[C@@H](CN1S(=O)(=O)c1ccc(C(F)(F)F)cc1)[C@@H]23`, the Activity is 5.28 g/day in series [1]; 7.07% in the series with Mus musculus [2]; 3.52 g in series [3]; “Dose-Dependent Effect” in the series on L6 [4]; “Dose-Dependent Effect” with L6 [5]; 8.18 mM with Mus musculus [6]. In addition, the Activity in [8] came to 3.42 g; in series [9] it was 5.2 g/day; in series [10], 13.8 mL/day; with Mus musculus [11] it was 1.59 µg/mL; in the series with Mus musculus [12], 0.82 mM; in series [18], 11.9 mL/day. Also, the Activity is 12.7 mM in the series on Mus musculus [20], “Non-Toxic” in series [21] and 1.13 µg/mL in the series with Mus musculus [23]. For the same compound, in series [7], the LD50 at 168 h is 1000 mg/kg. For the same compound, the Ratio in the series with HepG2 is 1.49. In addition, the outcome with L6 [13], in the series with Mus musculus [14], in the series on Mus musculus [16], in the series on Mus musculus [17], in the series on Mus musculus [19] and with Mus musculus [22] was Active. For the same compound, the result in the series filed under Mus musculus [15] was inactive.
